From ChEMBL document CHEMBL5241063, “Synthetic and medicinal perspective of quinolines as antiviral agents” (Eur J Med Chem, 2021) come the findings set out here.

SMILES strings stand for the structures. Some results are limits rather than exact numbers.

The subject of data set [1] is Human immunodeficiency virus 1. The experiment in a line: Antiviral activity against HIV-1 IIIB infected in human MT2 cells assessed as inhibition of viral replication by p24 ELISA method. It counts as functional, organism-based. The settings on record: Human immunodeficiency virus 1, IIIB.
Data set [2] has as its system Human immunodeficiency virus 1. The experiment in a line: Antiviral activity against HIV-1 92US657 infected in human MT2 cells assessed as inhibition of viral infection. The class given is functional, organism-based. The note with it: Human immunodeficiency virus 1, 92US657, MT2.
Data set [3] relates to Human immunodeficiency virus 1. The experiment in a line: Anti-HIV activity against HIV-1 NL4.3 infected in human MT2 cells measured after 48 hrs by luminescence based assay. It counts as functional, organism-based. The note with it: Human immunodeficiency virus 1, NL4.3, MT2, 48 h.
Data set [4] in a line: Selectivity index, ratio of CC50 for cytotoxicity against human Huh-7 cells to IC50 for antiviral activity against recombinant VSV-deltaG pseudotyped GFP-tagged EBOV infected in human Huh-7 cells. The note with it: read-out: Ratio CC50/IC50. The class given is toxicity, cell-based.
The subject of a further data set is Ebolavirus. The experiment in a line: Antiviral activity against recombinant VSV-deltaG pseudotyped GFP-tagged EBOV infected in human Huh-7 cells preincubated with cells for 1 hr followed by viral infection and measured after 16 hrs by […] assay. The class given is functional, organism-based. The settings on record: Orthoebolavirus.
The next data set concerns enterovirus D68. Kind of data set: Antiviral activity against Enterovirus D68 US/KY/14-18953 infected in human RD cells assessed as reduction in virus induced cytopathic effect. It counts as functional, organism-based. The settings on record: Enterovirus D, US/KY/14-18953, RD. Background: Cytopathic effects are the visible damage that an infection or toxin causes in cultured cells.

A short description of data set [5]: Selectivity index, ratio of CC50 for cytotoxicity against human RD cells to EC50 for antiviral activity against Enterovirus D68 US/KY/14-18953 infected in human RD cells. The note with it: read-out: Ratio CC50/EC50. The class given is toxicity, cell-based.
The next data set deals with Zika virus. Kind of data set: Antiviral activity against ZIKV PRVABC59. The class given is functional, organism-based. An outline of the steps: (§1)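 Human glioblastoma SNB-19 cells were infected with ZIKV strain PRVABC59 at MOI 1. Virus production was measured by titer assay in Vero cells. Niclosamide served as positive and quality control in each antiviral assay.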
A short description of data set [6]: Selectivity index, ratio of CC50 for cytotoxicity against human SNB-19 cells to EC50 for antiviral activity against ZIKV PRVABC59. The note with it: read-out: Ratio CC50/EC50. It counts as toxicity, cell-based. An outline of the steps: as §1
The nature of data set [7]: Cytotoxicity against african green monkey Vero cells incubated for 48 hrs. The class given is toxicity, cell-based. The settings on record: chlorocebus sabaeus, Vero cells.
The nature of data set [8]: Selectivity index, ratio of CC50 for cytotoxicity against african green monkey Vero cells to EC50 for antiviral activity against ZIKV PRVABC59. The class given is toxicity, cell-based. The note with it: read-out: Ratio CC50/EC50.
Data set [9] in a line: Cytotoxicity against human SNB-19 cells incubated for 24 hrs. The settings on record: SNB-19 cells. It counts as toxicity, cell-based.
Data set [10] is described as follows: Cytotoxicity against african green monkey Vero cells incubated for 48 hrs by CellTiter-Glo luminescence based assay. The class given is toxicity, cell-based. The note with it: chlorocebus sabaeus. In general terms: ATP-based viability assays read luminescence as a measure of living cells.
A further data set concerns dengue virus type 2. The experiment in a line: Antiviral activity against Dengue virus serotype 2 infected in african green monkey Vero cells assessed as reduction in virus yield preincubated for 1 hr followed by replacement with medium containing compounds and measured after 48 hrs by crystal violet staining based plaque assay. It counts as functional, organism-based.

The test system of data set [11] is Human immunodeficiency virus 1. Kind of data set: Antiviral activity against HIV-1 infected in human HeLa P4 cells assessed as inhibition of viral particles production. It counts as functional, organism-based. The settings on record: Human immunodeficiency virus 1, HeLaP4.
The nature of data set [12]: Inhibition of HIV-1 integrase. Details: species or system Human immunodeficiency virus 1.
Data set [13] can be described thus: Cytotoxicity against human CEM-SS cells assessed as inhibition of cell growth. It counts as toxicity, cell-based.
Data set [14] can be described thus: Cytotoxicity against african green monkey Vero E6 cells by CCK8 assay. The settings on record: chlorocebus sabaeus. The class given is toxicity, cell-based, Vero C1008. In general terms: Formazan colour is commonly taken as a measure of viable cells.
Data set [15] deals with Human immunodeficiency virus 1. Kind of data set: Antiviral activity against HIV-1 infected in human H9 cells assessed as inhibition of viral replication. The settings on record: Human immunodeficiency virus 1, H9. It counts as functional, organism-based.

For the molecule `COc1nc2ccccc2cc1/C=C1\NC(=O)N(CCc2ccccc2)C1=O`, the EC50 in data set [1] worked out at 0.42 µM; in data set [2], 0.52 µM.

With `COc1ccc2nc(Cl)c(/C=C3\NC(=O)N(CCc4ccccc4)C3=O)cc2c1`, the EC50 in [1] was determined as 1.01 µM; in data set [2], 0.52 µM. As to `Cc1cc(C)c2c(c1)N[C@H](c1cccc(N)c1)C[C@@H]2N1CCCC1=O`, in data set [3], the IC50 amounted to 50 µM.

On to `COc1ccc2nc(OC)c(/C=C3\NC(=O)N(Cc4ccccc4)C3=O)cc2c1`, for which the half-maximal effective concentration (EC50) in data set [1] came out at 0.27 µM; in [2] it was 0.52 µM. Turning to `CCCCCCCCN(C)Cc1cc(Nc2ccnc3cc(I)ccc23)ccc1O`, the selectivity ratio in [4] is greater than 100. Besides, the concentration for half-maximal inhibition (IC50) in the data set with Ebolavirus worked out at 0.26 µM.

Turning to `CCCCCCNCc1cc(Nc2ccnc3cc(Cl)ccc23)ccc1O`, in the data set with Ebolavirus, the IC50 amounted to 0.29 µM. On to `CN(C)CCNC(=O)c1cc(Oc2cccs2)nc2ccccc12`, for which the concentration giving a half-maximal response (EC50) in the data set on enterovirus D68 is 0.04 µM. In addition, the selectivity ratio in [5] is greater than 600. Consider `CCCCN(CCCC)Cc1cc(Nc2ccnc3cc(Cl)ccc23)ccc1O`, for which the selectivity ratio in data set [4] was greater than 130. In the data set on Ebolavirus, the IC50 amounted to 0.72 µM. Consider `C=C1CC[C@H]2[C@@](C)(CCC(O)[C@@]2(C)CO)[C@@H]1C/C=C1/C(=O)OC[C@H]1Oc1cccc2cccnc12` (some centres undefined), for which the concentration for a half-maximal effect (EC50) in the data set on Zika virus is 11 µM. The selectivity ratio in data set [6] is 5.5; in data set [8], 2.1. In [7], this molecule had a cytotoxic concentration (CC50) at 48 h of 22.8 µM. For the same molecule, half-maximal cytotoxicity in data set [9] (CC50 at 24 h) was put at 60.1 µM. On to `Cc1cccc2cc(/C=C3\NC(=O)N(CCc4ccccc4)C3=O)c(Cl)nc12`, for which the figures for the concentration for a half-maximal effect (EC50) in data set [1] and in data set [2] were 0.5 µM and 0.52 µM, respectively. `CC(C)c1ccc2c(Cl)cc(Cl)c(O)c2n1`: in [10], the CC50 at 48 h was found to be 16.1 µM. In addition, the IC50 in the data set on dengue virus type 2 was 3.03 µM.

For the molecule `O=C(NCCN1CCCC1)c1cc(Oc2cccs2)nc2ccccc12`, in the data set with enterovirus D68, the EC50 was 0.06 µM. Besides, the selectivity ratio in data set [5] is greater than 600.

`O=C(O)/C=C\c1cc(C(=O)O)c(O)c2cc(/C=C/c3ccc(O)c(O)c3)ccc12`: in data set [11], the IC50 came to 35 µM. With `CN(C)CCNC(=O)c1cc(Oc2ccccc2)nc2ccc(Cl)cc12`, the EC50 with enterovirus D68 came to 1.2 µM. On to `CCN(CC)Cc1cc(Nc2c(Oc3ccccc3)cnc3cc(Cl)ccc23)ccc1O`, for which, in the data set with Ebolavirus, the IC50 came to 0.73 µM. For `CC(C)Oc1ccc2cc(/C=C3\NC(=O)N(CCc4ccccc4)C3=O)c(Cl)nc2c1`, the EC50 in data set [1] worked out at 0.33 µM; in data set [2] it was 0.52 µM. The matching figures for `O=C1N/C(=C\c2cccc3ccccc23)C(=O)N1Cc1ccccc1`: 1.52 µM and 0.52 µM.

Molecule `CC(C)Cc1ccc2c(Cl)cc(Cl)c(O)c2n1` had a CC50 at 48 h in data set [10] of 19.4 µM. In addition, in the data set on dengue virus type 2, the IC50 amounted to 0.49 µM. In data set [12], `O=C(NCc1ccc(O)c(O)c1)c1ccc2ccc(C(=O)O)c(O)c2n1` showed a concentration for half-maximal inhibition (IC50) of 5 µM. Same read-out and setting: in the case of `O=C(NCc1ccc(O)c(O)c1O)c1ccc2ccc(C(=O)O)c(O)c2n1` it was 1.5 µM; in that of `COc1cc(NC(=O)c2ccc3ccc(C(=O)O)c(O)c3n2)cc(O)c1O`, 6.5 µM. Take `CCN(CC)Cc1cc(Nc2ccnc3cc(Cl)ccc23)ccc1O` [AMODIAQUINE]: the selectivity ratio in data set [4] was 37. Consider `C=CC(C)(C)C1(CC=C(C)C)C(=O)Nc2ccccc2C1=O` (centres undefined) [BUCHAPINE], for which, in [13], the IC50 came to 29 µM.

On to `CCN(CC)CCCC(C)Nc1ccnc2cc(Cl)ccc12` (centres undefined) [CHLOROQUINE], for which, in data set [14], the CC50 worked out at 250 µM. For `COc1c2ccc(O)cc2nc2occc12` [CONFUSAMELINE], the EC50 in data set [15] was less than 5.85 µM.

On to `COc1c2ccoc2nc2c(OC)cccc12` [GAMMA-FAGARINE], for which the half-maximal effective concentration (EC50) in [15] was less than 5.85 µM. On the same count and under the same terms, the value for `COc1c2[nH]c3occc3c(OC)c-2ccc1=O` [HAPLOPINE] was less than 5.85 µM.

In data set [14], `CCN(CCO)CCCC(C)Nc1ccnc2cc(Cl)ccc12` (centres undefined) [HYDROXYCHLOROQUINE] had a CC50 of 273 µM.

Usually EC50 stands for the concentration giving half of the maximal effect. For orientation: IC50 means the point on the concentration scale where inhibition reaches its midpoint. Usually CC50 stands for the concentration that lowers cell viability or growth by half.
